Data published in ChEMBL document CHEMBL1134834, “Quinoxalinylethylpyridylthioureas (QXPTs) as potent non-nucleoside HIV-1 reverse transcriptase (RT) inhibitors. Further SAR studies and identification of a novel orally bioavailable hydrazine-based antiviral agent” (J Med Chem, 2001).

Experiments:
[1] = molecular target: Human immunodeficiency virus type 1 reverse transcriptase (Human immunodeficiency virus 1, UniProt Q72547, K103N); assay: Inhibition of HIV-1 Mutant HIV-1 RT enzymes containing the single amino acid substitution K103N
[2] = molecular target: Human immunodeficiency virus type 1 reverse transcriptase (Human immunodeficiency virus 1, UniProt Q72547, V106A); assay: Inhibition of HIV-1 Mutant HIV-1 RT enzymes containing the single amino acid substitution V106A
C8166 [3] = assay: Synergistic antiviral activity with AZT (DDI), against HIV-IIIB in C8166 cells; assay type: functional, cell-based; details: Homo sapiens
Outline: (§1)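 C8166 cells infected with HIV-IIIB and treated with compound combined with AZT (or DDI). Combination index calculated by the Chou-Talalay multiple drug effect analysis under both mutually exclusive and mutually nonexclusive assumptions.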

[4] = molecular target: T1, Human immunodeficiency virus type 1 reverse transcriptase (Human immunodeficiency virus 1, UniProt Q72547); assay: Inhibition of HIV-1 wild-type RT
Daudi [5] = assay: Cytotoxicity on Daudi Human(DH) cell line (O.D.=0.129+/-0.018); assay type: functional; details: read-out: TC50 (the source's name)
C8166 [6] = assay: Concentration which results in 50% survival of uninfected untreated control C8166 cells (cytotoxicity of the compound); assay type: functional, cell-based; details: Homo sapiens
Outline: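 Toxicity in uninfected C8166 cells by MTT reduction to formazan, read spectrophotometrically.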

CEM-SS [7] = assay: Concentration which produces a 50% survival of HIV-1 infected cells relative to uninfected control CEM-SS cells (in vitro anti-HIV activity); assay type: functional, cell-based; details: Homo sapiens
Outline: (§2)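 CEM-SS T4 lymphocytes infected with wild-type HIV-1. Protection from virus-induced cell death is scored against an AZT-treated positive control run under identical conditions. […] SI = IC50/EC50.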

[8] = Cytotoxicity on normal human lymphocytes(HL) (O.D.=0.114+/-0.01); assay type: functional; details: read-out: TC50 (the source's name)
[9] = Selectivity index was determined in C8166 cells; assay type: functional
Outline: (§3)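 C8166 CD4+ T-cell line (HTLV-I genome, only tat expressed) acutely infected with lymphocytotropic HIV-1 IIIB. […] Read-out is HIV-p24 antigen in supernatants. AZT positive control was run at the same time. SI = IC50/EC50.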

CEM-SS [10] = assay: (§4) Concentration which results in 50% survival of uninfected untreated control CEM-SS cells (cytotoxicity of the compound); assay type: functional, cell-based; details: Homo sapiens, read-out: IC50 (the source's name)
[11] = molecular target: Human immunodeficiency virus type 1 reverse transcriptase (Human immunodeficiency virus 1, UniProt Q72547, Y181I); assay: Inhibition of HIV-1 Mutant HIV-1 RT enzymes containing the single amino acid substitution Y181I
[12] = molecular target: T1, Human immunodeficiency virus type 1 reverse transcriptase; assay: Inhibition of HIV-1 Mutant HIV-1 RT enzymes containing the single amino acid substitution […]
NIH3T3 [13] = assay: Cytotoxicity on 3T3 fibroblasts (3T3F) murine cell line (O.D.=0.131+/-0.014); assay type: functional; details: Mus musculus, read-out: TC50 (the source's name)
[14] = molecular target: Human immunodeficiency virus type 1 reverse transcriptase (Human immunodeficiency virus 1, UniProt Q72547, Y188L); assay: Inhibition of HIV-1 Mutant HIV-1 RT enzymes containing the single amino acid substitution Y188L
[15] = Selectivity index was determined in CEM-SS cells; assay type: functional; outline: as §2
Mus musculus [16] = organism: Mus musculus; assay: Cytotoxicity on NSO murine cell line (O.D.=0.125+/-0.015); assay type: functional; details: read-out: TC50 (the source's name)
C8166 [17] = assay: Synergistic antiviral activity of AZT (DDI) with the compound, against HIV-IIIB in C8166 cells; assay type: functional, cell-based; details: Homo sapiens; outline: as §1
C8166 [18] = assay: Antiviral activity alone against HIV-IIIB in C8166 cells; assay type: functional, cell-based; details: Homo sapiens; outline: as §3
[19] = tested on: Human immunodeficiency virus 1; assay: Concentration which produces a 50% survival of HIV-1 infected cells relative to uninfected control C8166 cells; assay type: functional, organism-based; details: Human immunodeficiency virus 1, C8166
[20] = Selectivity index (IC50/EC50) was determined in CEM-SS cells; assay type: functional
Outline: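 CEM-SS (T4 lymphocyte) cells infected with wild-type HIV-1 were scored for protection from virus-induced cell death. […] SI = IC50/EC50. An AZT-treated positive control was run in parallel under identical conditions.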

[21] = Selectivity index (IC50/EC50) was determined in C8166 cells; assay type: functional
NIH3T3 [22] = assay: (§5) cytotoxicity on 3T3 fibroblasts (3T3F) murine cell line (O.D.=0.131+/-0.014); assay type: functional; details: Mus musculus, read-out: TC50 (the source's name)
[23] = Selectivity index between IC50 of HIV-1-p24 and EC50 of HIV-1-p24 (IC50/EC50); assay type: functional
Outline: (§6)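 Macrophages from adherent PBMC (10^6/mL, RPMI-1640 with 20% heat-inactivated FCS), 10^5 per well, >95% pure, infected with monocytotropic HTLV-III Ba-L. Antiviral activity read 14 days after infection. […] SI = IC50/EC50. AZT control run in parallel.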

[24] = (§7) cytotoxicity on normal human lymphocytes(HL) (O.D.=0.114+/-0.01); details: read-out: TC50 (the source's name)
CEM-SS [25] = assay: as §4; assay type: cell-based; details: Homo sapiens
Mus musculus [26] = organism: Mus musculus; assay: cytotoxicity on NSO murine cell line (O.D.=0.125+/-0.015); assay type: functional; details: read-out: TC50 (the source's name)
Daudi [27] = assay: cytotoxicity on Daudi Human(DH) cell line (O.D.=0.129+/-0.018); assay type: functional; details: read-out: TC50 (the source's name)
[28] = tested on: Human immunodeficiency virus 1; assay: Inhibition of HIV-1-p24 antigen production in monocyte-macrophages (cytotoxicity of the compound); assay type: organism-based; outline: as §6
[29] = tested on: Human immunodeficiency virus 1; assay: Inhibition of HIV-1-p24 antigen production in monocyte-macrophages (in vitro anti-HIV-1 activity); assay type: functional, organism-based; outline: as §6
Murine cell line = assay: as §5; assay type: functional; details: Mus musculus, read-out: TC50 (the source's name)
[30] = as §7; assay type: functional; details: read-out: TC50 (the source's name)

Row | Compound | Ki [1] [nM] | Ki [2] [nM] | EC50 (C8166 [3]) [nM] | Ki [4] [nM] | IC50 (C8166 [6]) [nM] | EC50 (CEM-SS [7]) [nM] | CC50 (CEM-SS [10]) [nM] | Ki [11] [nM] | Ki [12] [nM] | Ki [14] [nM] | EC50 (C8166 [17]) [nM] | EC50 (C8166 [18]) [nM] | EC50 [19] [nM] | SI [20] | SI [21] | CC50 (Mus musculus [26]) [nM] | CC50 (Daudi [27]) [nM] | also measured
1 | O=c1c2nccn2c2ccccc2n1CCNC(=S)Nc1ccc(Br)cn1 | 240 | 350 | 460 | 250 | 88000 | 13 | > 2000 | 1400 | 1000 | 5000 | 66 | 588 | 320 |  |  |  |  | CC50 (Daudi [5]): 680000 nM; CC50 [8]: 670000 nM; SI [9]: 275; CC50 (NIH3T3 [13]): 690000 nM; SI [15]: >150; CC50 (Mus musculus [16]): 680000 nM
2 | O=c1c2cccn2c2ccc(F)cc2n1CC/N=C(\S)Nc1ccc(Br)cn1 | 650 | 40 | 57 | 29 | 15000 | 63 |  | 1000 | 700 | 1200 | 85 | 66 | 32 | >3170 | 468 | 20000 | 19000 | CC50 (NIH3T3 [22]): 20000 nM; SI [23]: 12200; CC50 [24]: 20000 nM; IC50 (CEM-SS [25]): > 200000 nM; IC50 [28]: 49000 nM; EC50 [29]: 4 nM
3 | Cc1cc2nc(OCCNC(=S)Nc3ccc(Br)cn3)c3cccn3c2cc1C | 450 | 150 |  | 220 |  |  |  | 660 | 500 | 1500 |  |  |  |  |  |  |  | 
4 | O=c1c2cccn2c2ccc(Cl)cc2n1CCNC(=S)Nc1ccc(Br)cn1 | 150 | 20 |  | 20 | 7000 | 1.8 | > 2000 | 240 | 160 | 900 |  |  | 61 | >1080 | 123 | 970000 | 960000 | CC50 (Murine cell line): 980000 nM; CC50 [30]: 970000 nM
